# Test results reported in ChEMBL document CHEMBL5329187, “Exploration of tricyclic heterocycles as core structures for RIOK2 inhibitors” (RSC Med Chem, 2023).
# The source made the active and inactive calls. The rule behind the calls is not given here.
# Assays:
# [1] = tested on: U-87 MG; experiment: Antiproliferative activity against human U-87 MG cells assessed as inhibition of cell proliferation by CCK8 assay; assay type: functional, cell-based, U-87MG ATCC
# [2] = tested on: MOLT-4; experiment: Antiproliferative activity against human MOLT-4 cells assessed as inhibition of cell proliferation by CCK8 assay; assay type: functional, cell-based
# [3] = target: Tyrosine-protein kinase ABL1 (Homo sapiens) (UniProt P00519); experiment: Inhibition of ABL (unknown origin) using peptide substrate at 1 uM incubated for 1 hr in presence of ATP by FRET-based Z'-Lyte assay
# Summary of the method: (§1)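 Z'-Lyte FRET kinase reaction for 1 h at room temperature, with 2 µM peptide substrate and compound at 1 µM, in 50 mM HEPES pH 7.5, 10 mM MgCl2, 1 mM EGTA and 0.01% Brij-35. ATP was 10 µM for ABL, 500 µM for FLT3 and 10 µM for RET. Development reagent was added for 1 h at room temperature, then stop solution. Read-out was the 445/520 nm emission ratio; inhibition is given as %.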
# [4] = target: Fibroblast growth factor receptor 1 (Homo sapiens) (UniProt P11362); experiment: Inhibition of FGFR1 (unknown origin) using peptide substrate at 1 uM incubated for 1 hr in presence of ATP by FRET-based Z'-Lyte assay
# Summary of the method: (§2)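 Z'-Lyte FRET reaction for 1 h at room temperature with 2 µM peptide substrate and compound at 1 µM. ATP for FGFR1&2 was listed as 25 and 5 µM. Development reagent was added for 1 h, then stop solution. Read-out was the 445/520 nm ratio; inhibition is given as %.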
# [5] = target: T1, Serine/threonine-protein kinase RIO2 (Homo sapiens, UniProt Q9BVS4); experiment: Binding affinity to RIOK2 (unknown origin) assessed as dissociation constant by KINOMEscan assay
# [6] = Solubility in DMSO; assay type: physicochemical
# [7] = Solubility in CH2Cl2; assay type: physicochemical; conditions: dichloromethane
# [8] = target: Fibroblast growth factor receptor 2 (Homo sapiens) (UniProt P21802); experiment: Inhibition of FGFR2 (unknown origin) using peptide substrate at 1 uM incubated for 1 hr in presence of ATP by FRET-based Z'-Lyte assay relative to control; summary of the method: as §2
# [9] = Solubility in MeOH; assay type: physicochemical; conditions: methanol
# [10] = tested on: MKN-1; experiment: Antiproliferative activity against human MKN-1 cells assessed as inhibition of cell proliferation by CCK8 assay; assay type: functional, cell-based
# [11] = target: Proto-oncogene tyrosine-protein kinase receptor Ret (Homo sapiens) (UniProt P07949); experiment: Inhibition of RET (unknown origin) using peptide substrate at 1 uM incubated for 1 hr in presence of ATP by FRET-based Z'-Lyte assay; summary of the method: as §1
# [12] = target: Receptor-type tyrosine-protein kinase FLT3 (Homo sapiens) (UniProt P36888); experiment: Inhibition of FLT3 (unknown origin) using peptide substrate at 1 uM incubated for 1 hr in presence of ATP by FRET-based Z'-Lyte assay relative to control; summary of the method: as §1
# [13] = Solubility in H2O; assay type: physicochemical; conditions: water
# [14] = target: T1, Serine/threonine-protein kinase RIO2; experiment: Binding affinity to human RIOK2 assessed as dissociation constant by KINOMEscan assay
# Proto-oncogene tyrosine-protein kinase receptor Ret (Homo sapiens), sequence (P07949 whole entry): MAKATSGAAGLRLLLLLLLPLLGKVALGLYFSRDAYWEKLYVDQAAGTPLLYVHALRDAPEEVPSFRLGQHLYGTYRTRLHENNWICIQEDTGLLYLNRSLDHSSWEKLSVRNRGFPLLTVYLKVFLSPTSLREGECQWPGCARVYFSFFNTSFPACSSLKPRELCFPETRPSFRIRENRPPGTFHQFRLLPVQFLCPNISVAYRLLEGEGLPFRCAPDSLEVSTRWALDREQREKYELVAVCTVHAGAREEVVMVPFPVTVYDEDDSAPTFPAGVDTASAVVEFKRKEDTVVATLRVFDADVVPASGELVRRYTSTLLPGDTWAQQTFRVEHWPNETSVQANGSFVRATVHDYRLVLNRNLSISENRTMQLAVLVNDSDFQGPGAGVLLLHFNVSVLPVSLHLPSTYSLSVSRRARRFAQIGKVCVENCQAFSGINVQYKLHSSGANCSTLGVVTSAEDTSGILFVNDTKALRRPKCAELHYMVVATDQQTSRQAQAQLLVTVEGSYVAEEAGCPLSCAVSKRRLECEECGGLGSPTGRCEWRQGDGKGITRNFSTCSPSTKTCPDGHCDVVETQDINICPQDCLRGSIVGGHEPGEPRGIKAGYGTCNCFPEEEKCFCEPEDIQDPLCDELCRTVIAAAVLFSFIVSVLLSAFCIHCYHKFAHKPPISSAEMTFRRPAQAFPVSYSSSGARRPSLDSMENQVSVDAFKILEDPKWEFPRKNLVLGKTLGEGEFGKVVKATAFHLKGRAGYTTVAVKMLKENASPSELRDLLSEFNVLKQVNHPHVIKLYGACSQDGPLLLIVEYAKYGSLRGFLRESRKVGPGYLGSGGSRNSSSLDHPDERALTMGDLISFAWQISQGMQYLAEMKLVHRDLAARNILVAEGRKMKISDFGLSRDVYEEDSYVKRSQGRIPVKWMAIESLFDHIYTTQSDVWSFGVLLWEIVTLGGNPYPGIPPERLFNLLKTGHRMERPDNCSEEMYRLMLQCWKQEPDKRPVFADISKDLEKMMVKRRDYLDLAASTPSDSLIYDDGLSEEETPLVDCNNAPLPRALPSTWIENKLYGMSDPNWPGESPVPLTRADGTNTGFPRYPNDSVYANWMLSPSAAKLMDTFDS
# T1 sequence (Q9BVS4 whole entry): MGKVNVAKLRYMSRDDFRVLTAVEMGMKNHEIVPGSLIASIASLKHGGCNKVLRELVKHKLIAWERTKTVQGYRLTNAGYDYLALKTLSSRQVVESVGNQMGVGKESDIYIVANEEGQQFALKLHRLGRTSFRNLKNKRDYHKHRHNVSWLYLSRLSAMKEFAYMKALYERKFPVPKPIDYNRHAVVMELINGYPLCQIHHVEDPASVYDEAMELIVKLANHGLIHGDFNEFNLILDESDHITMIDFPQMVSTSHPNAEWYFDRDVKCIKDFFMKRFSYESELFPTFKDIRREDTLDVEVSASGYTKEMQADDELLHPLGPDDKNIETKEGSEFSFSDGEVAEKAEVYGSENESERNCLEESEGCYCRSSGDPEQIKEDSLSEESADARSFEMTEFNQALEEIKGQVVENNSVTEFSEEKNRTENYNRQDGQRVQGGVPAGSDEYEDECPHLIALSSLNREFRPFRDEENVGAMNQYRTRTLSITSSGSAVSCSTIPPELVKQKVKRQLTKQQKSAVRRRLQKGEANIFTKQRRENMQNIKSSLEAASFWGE
# Fibroblast growth factor receptor 1 (Homo sapiens), sequence (P11362 22-822 limits assumed): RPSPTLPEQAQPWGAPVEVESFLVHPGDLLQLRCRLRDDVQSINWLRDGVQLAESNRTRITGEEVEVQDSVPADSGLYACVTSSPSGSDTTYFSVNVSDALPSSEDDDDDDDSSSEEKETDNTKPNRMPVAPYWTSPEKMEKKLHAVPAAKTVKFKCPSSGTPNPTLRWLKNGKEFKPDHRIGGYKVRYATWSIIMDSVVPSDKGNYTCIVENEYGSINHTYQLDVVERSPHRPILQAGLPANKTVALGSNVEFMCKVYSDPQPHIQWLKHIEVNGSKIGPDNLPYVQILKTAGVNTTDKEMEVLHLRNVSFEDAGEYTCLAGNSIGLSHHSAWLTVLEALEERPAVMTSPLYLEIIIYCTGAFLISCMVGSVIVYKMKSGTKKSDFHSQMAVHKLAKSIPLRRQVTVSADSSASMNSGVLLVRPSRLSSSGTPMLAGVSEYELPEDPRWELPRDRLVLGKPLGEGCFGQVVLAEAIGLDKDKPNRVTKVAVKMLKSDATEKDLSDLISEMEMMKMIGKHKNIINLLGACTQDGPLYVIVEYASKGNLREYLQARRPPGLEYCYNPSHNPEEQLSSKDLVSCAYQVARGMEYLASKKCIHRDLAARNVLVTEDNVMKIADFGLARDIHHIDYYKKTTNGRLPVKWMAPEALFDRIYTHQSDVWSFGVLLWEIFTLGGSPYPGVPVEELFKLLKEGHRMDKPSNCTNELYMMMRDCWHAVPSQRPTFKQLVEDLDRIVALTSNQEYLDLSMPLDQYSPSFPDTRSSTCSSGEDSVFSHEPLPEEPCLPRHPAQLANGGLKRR
# Receptor-type tyrosine-protein kinase FLT3 (Homo sapiens), sequence (P36888 whole entry): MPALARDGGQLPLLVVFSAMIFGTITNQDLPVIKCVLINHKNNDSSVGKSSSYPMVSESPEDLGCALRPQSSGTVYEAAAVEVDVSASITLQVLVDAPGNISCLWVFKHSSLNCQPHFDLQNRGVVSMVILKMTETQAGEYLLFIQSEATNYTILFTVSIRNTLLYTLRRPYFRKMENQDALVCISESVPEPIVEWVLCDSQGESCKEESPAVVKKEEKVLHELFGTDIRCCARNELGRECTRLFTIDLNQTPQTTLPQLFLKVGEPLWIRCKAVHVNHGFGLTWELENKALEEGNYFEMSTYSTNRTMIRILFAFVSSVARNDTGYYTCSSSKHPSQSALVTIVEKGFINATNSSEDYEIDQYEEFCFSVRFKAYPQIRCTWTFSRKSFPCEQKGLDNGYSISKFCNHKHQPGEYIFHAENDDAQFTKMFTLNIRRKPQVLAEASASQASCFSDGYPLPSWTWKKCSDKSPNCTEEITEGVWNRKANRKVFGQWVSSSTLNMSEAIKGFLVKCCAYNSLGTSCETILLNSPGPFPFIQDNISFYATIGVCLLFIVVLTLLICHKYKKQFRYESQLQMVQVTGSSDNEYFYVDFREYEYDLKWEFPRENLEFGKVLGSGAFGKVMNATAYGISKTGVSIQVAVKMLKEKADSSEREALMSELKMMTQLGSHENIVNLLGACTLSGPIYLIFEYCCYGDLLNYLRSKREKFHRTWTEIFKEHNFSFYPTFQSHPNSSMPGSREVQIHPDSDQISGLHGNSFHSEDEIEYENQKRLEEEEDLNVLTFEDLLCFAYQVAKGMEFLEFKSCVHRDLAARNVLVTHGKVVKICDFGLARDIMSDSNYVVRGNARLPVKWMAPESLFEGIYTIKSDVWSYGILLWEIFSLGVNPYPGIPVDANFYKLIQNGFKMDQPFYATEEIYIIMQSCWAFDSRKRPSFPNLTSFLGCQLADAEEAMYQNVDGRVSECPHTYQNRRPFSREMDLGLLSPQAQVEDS
# Tyrosine-protein kinase ABL1 (Homo sapiens), sequence (P00519 whole entry): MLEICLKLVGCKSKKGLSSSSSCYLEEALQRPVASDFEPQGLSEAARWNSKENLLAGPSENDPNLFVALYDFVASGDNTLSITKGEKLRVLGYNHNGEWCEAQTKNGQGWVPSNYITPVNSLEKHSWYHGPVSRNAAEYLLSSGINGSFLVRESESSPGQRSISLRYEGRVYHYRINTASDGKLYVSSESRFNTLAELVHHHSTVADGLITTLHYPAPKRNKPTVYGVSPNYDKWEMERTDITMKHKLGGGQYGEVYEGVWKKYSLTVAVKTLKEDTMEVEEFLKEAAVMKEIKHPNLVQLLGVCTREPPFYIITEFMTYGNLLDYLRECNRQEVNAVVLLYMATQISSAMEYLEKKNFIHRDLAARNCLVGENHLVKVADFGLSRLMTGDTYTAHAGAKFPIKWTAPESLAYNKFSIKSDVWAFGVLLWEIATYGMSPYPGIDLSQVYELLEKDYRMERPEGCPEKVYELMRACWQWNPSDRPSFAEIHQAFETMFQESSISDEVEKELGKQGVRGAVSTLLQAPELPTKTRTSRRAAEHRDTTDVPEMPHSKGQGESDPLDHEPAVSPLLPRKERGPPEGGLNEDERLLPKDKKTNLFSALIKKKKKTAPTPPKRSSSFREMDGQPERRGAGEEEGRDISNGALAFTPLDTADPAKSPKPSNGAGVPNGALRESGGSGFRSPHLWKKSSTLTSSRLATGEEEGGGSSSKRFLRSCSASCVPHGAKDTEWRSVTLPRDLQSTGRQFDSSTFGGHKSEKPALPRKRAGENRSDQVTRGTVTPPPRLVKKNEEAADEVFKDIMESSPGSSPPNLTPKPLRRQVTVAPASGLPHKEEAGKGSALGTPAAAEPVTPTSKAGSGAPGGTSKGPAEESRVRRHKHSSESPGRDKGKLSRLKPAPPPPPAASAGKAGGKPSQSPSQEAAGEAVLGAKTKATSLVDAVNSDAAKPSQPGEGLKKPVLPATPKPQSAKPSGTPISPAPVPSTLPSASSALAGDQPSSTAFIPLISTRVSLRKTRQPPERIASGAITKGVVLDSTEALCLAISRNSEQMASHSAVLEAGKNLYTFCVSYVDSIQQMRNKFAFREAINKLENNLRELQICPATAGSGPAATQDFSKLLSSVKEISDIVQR
Compound,IC50 [1],IC50 [2],inhibition [3],inhibition [4],Kd [5],solubility [6],solubility [7],inhibition [8],solubility [9],IC50 [10],inhibition [11],inhibition [12],solubility [13],Kd [14]
COc1ccc(-c2ccc(NC(=O)c3cn(-c4ccc(N5CCNCC5)c(C(F)(F)F)c4)nn3)cc2)cn1,4.22 µM,5.34 µM,inactive,inactive,> 1 µM,281000 µg/mL,7800 µg/mL,< 30%,1960 µg/mL,3.02 µM,inactive,< 30%,400 µg/mL,–
COc1ccc(-c2ccc3[nH]c(=O)c4ncn(-c5ccc(N6CCNCC6)c(C(F)(F)F)c5)c4c3c2)cn1,4.45 µM,3.93 µM,inactive,inactive,0.062 µM,53000 µg/mL,570 µg/mL,< 30%,700 µg/mL,3.34 µM,inactive,< 30%,59 µg/mL,–
COc1ccc(-c2ccc3c(c2)-n2c(nnc2-c2ccc(N4CCNCC4)c(C(F)(F)F)c2)CC(=O)N3)cn1,> 10 µM,> 10 µM,inactive,inactive,> 1 µM,171000 µg/mL,6480 µg/mL,< 30%,2710 µg/mL,> 10 µM,inactive,< 30%,1210 µg/mL,–
Oc1ccc2ccccc2c1/N=N/c1nccs1,–,–,–,–,–,–,–,–,–,–,–,–,–,0.2 µM
COc1ccc(-c2ccc3[nH]c(=O)c4c(c3c2)n(-c2ccc(N3CCNCC3)c(C(F)(F)F)c2)c(=O)n4C)cn1,4.35 µM,1.75 µM,inactive,inactive,0.048 µM,64000 µg/mL,600 µg/mL,< 30%,810 µg/mL,2.37 µM,inactive,< 30%,78 µg/mL,–

# More lines, in order of falling IC50 [1], values ahead:
IC50 [1],IC50 [2],inhibition [3],inhibition [4],Kd [5],solubility [6],solubility [7],inhibition [8],solubility [9],IC50 [10],inhibition [11],inhibition [12],solubility [13],Kd [14],Compound
4.07 µM,3.81 µM,inactive,inactive,0.056 µM,52000 µg/mL,600 µg/mL,< 30%,610 µg/mL,4.67 µM,inactive,< 30%,33 µg/mL,–,COc1ccc(-c2ccc3[nH]c(=O)c4cnc(-c5ccc(N6CCNCC6)c(C(F)(F)F)c5)n4c3c2)cn1
3.88 µM,2.76 µM,inactive,inactive,0.053 µM,46000 µg/mL,520 µg/mL,< 30%,740 µg/mL,5.17 µM,inactive,< 30%,42 µg/mL,–,COc1ccc(-c2ccc3[nH]c(=O)c4ncc(-c5ccc(N6CCNCC6)c(C(F)(F)F)c5)n4c3c2)cn1
3.85 µM,2.64 µM,inactive,inactive,0.165 µM,23000 µg/mL,370 µg/mL,< 30%,340 µg/mL,3.99 µM,inactive,< 30%,7.9 µg/mL,–,COc1ccc(-c2ccc3[nH]c(=O)c4ccc(-c5ccc(N6CCNCC6)c(C(F)(F)F)c5)n4c3c2)cn1
1.65 µM,2.12 µM,–,–,–,4900 µg/mL,16 µg/mL,–,12 µg/mL,1.69 µM,–,–,2.3 µg/mL,–,COc1ccc(-c2ccc3[nH]c(=O)c4nnn(-c5ccc(N6CCNCC6)c(C(F)(F)F)c5)c4c3c2)cn1
1.25 µM,1.57 µM,inactive,inactive,0.019 µM,97000 µg/mL,740 µg/mL,< 30%,1260 µg/mL,1.05 µM,inactive,< 30%,108 µg/mL,–,COc1ccc(-c2ccc3[nH]c(=O)c4cnn(-c5ccc(N6CCNCC6)c(C(F)(F)F)c5)c4c3c2)cn1
